SR-BI DiI-HDL act: enhances SR-BI lipid uptake from DiI-HDL; CHO ldlA[mSR-BI] cells, DiI-HDL uptake fluorescence, 3 h; 100 = double the neutral-control signal; activation, % at 12.5 µM; 320,000 compounds, 0.096% hits; AID 504775;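 active means mean replicate activation of at least 60% and every replicate at or above 60%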;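 further: 0% = median plate neutral-control signal and 100% = twice that signal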
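System: CHO ldlA[mSR-BI] cells / Medium: HEPES-buffered (25 mM, pH 7.4) F12 plus 0.5% BSA / Probe or stimulus: labelled HDL, 10 µg/mL / Doses: single compound concentration, delivered by pin transfer / Schedule: 3 h, 37 °C / Measured by: DiI fluorescence, bottom read / Measure: cell-associated DiI fluorescence as measure of HDL uptake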
CAL PDZ FP-1: blocks peptide binding to the human CAL PDZ domain. Q9HD26. purified CAL PDZ, TMR-peptide fluorescence polarization, 1 h. inhibition, % at 24.9 µM. 300,000 compounds, 0.92% hits. AID 602252;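 active means mean inhibition of at least 30% with at least half of replicates also reaching 30%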;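 further: 0% = DMSO neutral control and 100% = excess unlabeled competitor peptide PRC23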
CAL PDZ FP-2: human CAL PDZ-peptide interaction inhibition; purified CAL PDZ, TMR-peptide fluorescence polarization, 1 h; inhibition, % at 20 µM; 330,000 compounds, 0.02% hits;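 active means highest replicate inhibition of at least 40%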;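 further: plate controls were DMSO neutral control wells for no effect and unlabeled competitor peptide control wells for full effect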
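Material – purified CerCALP PDZ construct · Detection – FP readout, S and P plane fluorescence · Measure – percent inhibition from loss of millipolarization · Controls – unlabelled peptide for full inhibition, DMSO wells as neutral · Probe or stimulus – TMR-labelled reporter peptide T*-PRC34 bound in PDZ groove · Times – 1 h at RT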
SR-BI HDL uptake: inhibitors of mouse SR-BI mediated HDL lipid uptake; Q61009; ldlA[mSR-BI] CHO cells, DiI-HDL uptake fluorescence, 3 h; inhibition, % at 12.5 µM; 320,000 compounds, 0.96% hits; AID 488896;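 active means mean replicate inhibition of at least 70% and a set share of replicates each scoring 70 or more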;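 further: 0% = median of neutral control wells and 100% = median of positive control wells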
Target sequence (Q61009 whole entry, looked up): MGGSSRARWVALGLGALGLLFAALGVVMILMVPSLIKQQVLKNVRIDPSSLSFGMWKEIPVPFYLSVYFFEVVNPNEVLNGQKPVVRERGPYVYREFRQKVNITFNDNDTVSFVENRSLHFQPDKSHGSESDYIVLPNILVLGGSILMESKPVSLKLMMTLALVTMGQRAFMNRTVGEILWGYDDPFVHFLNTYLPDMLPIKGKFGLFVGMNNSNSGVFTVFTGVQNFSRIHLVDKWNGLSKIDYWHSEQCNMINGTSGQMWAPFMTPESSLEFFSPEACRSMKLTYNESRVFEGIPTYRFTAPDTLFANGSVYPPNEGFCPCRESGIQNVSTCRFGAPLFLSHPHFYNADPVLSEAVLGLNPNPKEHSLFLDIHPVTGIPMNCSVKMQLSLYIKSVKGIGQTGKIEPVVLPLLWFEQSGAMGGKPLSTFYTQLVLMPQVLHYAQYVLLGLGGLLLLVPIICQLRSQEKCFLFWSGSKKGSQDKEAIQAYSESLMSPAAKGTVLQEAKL
dFosB act-1: enhances mouse delta FosB homodimer DNA binding. 340,000 compounds, 0.99% hits. activation, % at 25 µM. purified delta FosB, TAMRA-CDK5 oligo fluorescence polarization; percent of positive-control signal above neutral wells. AID 493131. P13346;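 active means mean activation above about 17%, with every replicate also reaching it, limit read from the data, passing the limit was not always enough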
dFosB act-2: enhances mouse delta FosB homodimer binding to DNA; activation, % at 24.9 µM; shares compounds with dFosB act-1; AID 588690; purified delta FosB, TAMRA-CDK5 oligo fluorescence polarization; normalised: neutral wells 0, positive control 100; 2,400 tested, under 10 active;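 active means highest replicate activation at or above 34% and every replicate reaching that threshold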;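 further: higher polarization means more probe DNA bound by delta FosB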
* marks the source's active call; other numbers are inactive results. Compounds with a hit are over-represented: about 2.8% of the library has one in this group of screens.

How did COc1ccc(N2CCN(CCCNC(=O)CN3C(=O)COc4ccccc43)CC2)cc1 do in these assays?
SR-BI DiI-HDL act: 2; CAL PDZ FP-1: -2; CAL PDZ FP-2: -5; SR-BI HDL uptake: -2; dFosB act-1: -13

Results for CNc1ccc(C(=O)OCC(=O)NCc2ccc3c(c2)OCO3)cc1[N+](=O)[O-] ?
SR-BI DiI-HDL act: 15; CAL PDZ FP-1: -7; CAL PDZ FP-2: 0; SR-BI HDL uptake: -15; dFosB act-1: 36*; dFosB act-2: -1

Results for N#CCCN(Cc1cccnc1)S(=O)(=O)c1ccc2ccccc2c1 ?
SR-BI DiI-HDL act: 6; CAL PDZ FP-1: 6; CAL PDZ FP-2: 0; SR-BI HDL uptake: -6; dFosB act-1: 2

How did Cc1cccc(NC(=O)C2CCCN(S(=O)(=O)c3ccc4[nH]c(=O)ccc4c3)C2)n1 (stereo not drawn) do in these assays?
SR-BI DiI-HDL act: 10; CAL PDZ FP-1: -5; CAL PDZ FP-2: -1; SR-BI HDL uptake: -10; dFosB act-1: -8

How did Cc1c(Cl)cccc1NC(=O)Cn1cc(C(F)(F)F)cc(Cl)c1=O do in these assays?
SR-BI DiI-HDL act: -14; CAL PDZ FP-1: -1; CAL PDZ FP-2: -2; SR-BI HDL uptake: 14; dFosB act-1: 57*; dFosB act-2: 1

Results for CC(=O)c1ccc2c(c1)c(C#N)c1ccccc1[n+]2[O-] ?
SR-BI DiI-HDL act: 7; CAL PDZ FP-1: -2; SR-BI HDL uptake: -7; dFosB act-1: -8

How did Nn1c(Cc2cccc3ccccc23)nnc1SCc1ccccc1 do in these assays?
SR-BI DiI-HDL act: 11; CAL PDZ FP-1: -3; CAL PDZ FP-2: -2; SR-BI HDL uptake: -11; dFosB act-1: -4

How did O=C(Cn1c(=O)oc2cc(S(=O)(=O)N3CCCC3)ccc21)NC1CCCc2ccccc21 (stereo not drawn) do in these assays?
SR-BI DiI-HDL act: 0; CAL PDZ FP-2: -1; SR-BI HDL uptake: 0; dFosB act-1: 26*; dFosB act-2: 3

What do the screens show for `Cc1ccc(S(=O)(=O)N2CCC(C(=O)N[C@@H](C)C(=O)NC3CCCCC3)CC2)cc1`?
SR-BI DiI-HDL act: -2; CAL PDZ FP-1: 4; CAL PDZ FP-2: -2; SR-BI HDL uptake: 2; dFosB act-1: 39*; dFosB act-2: 7

How did CN(CCc1ccccc1)C(=O)c1cccc(NC(=O)Cc2cccc(NC(=O)C3CCN(C(=O)C4CCC4)CC3)c2)c1 do in these assays?
SR-BI DiI-HDL act: -22; CAL PDZ FP-1: -3; CAL PDZ FP-2: -1; SR-BI HDL uptake: 22; dFosB act-1: -12

How did N#Cc1ccsc1NC(=O)COC(=O)c1ccc(NC(N)=O)cc1 do in these assays?
SR-BI DiI-HDL act: -8; CAL PDZ FP-1: -3; CAL PDZ FP-2: -1; SR-BI HDL uptake: 8; dFosB act-1: -11

What do the screens show for `COc1cccc(/C=N/NC(=O)c2ccc(=O)n(C)c2)c1O`?
SR-BI DiI-HDL act: -25; CAL PDZ FP-1: -8; CAL PDZ FP-2: 0; SR-BI HDL uptake: 25; dFosB act-1: -4

What do the screens show for `Clc1ccc(-c2ccnc(Oc3cc(Cl)ccc3Cl)n2)cc1`?
CAL PDZ FP-1: -3; CAL PDZ FP-2: -1; dFosB act-1: 19*; dFosB act-2: -7

What do the screens show for `Cc1ccc(C)c(N(CC(=O)NC2CCCCC2)C(=O)CNC(=O)c2ccco2)c1`?
SR-BI DiI-HDL act: 1; CAL PDZ FP-1: -6; CAL PDZ FP-2: -2; SR-BI HDL uptake: -1; dFosB act-1: -7

How did CCOC(=O)c1ccc(N=c2scc(C)n2CC)cc1 do in these assays?
SR-BI DiI-HDL act: -11; CAL PDZ FP-1: -6; CAL PDZ FP-2: -3; SR-BI HDL uptake: 11; dFosB act-1: -1

Results for CCCCn1c(N)c(N(C)C(=O)c2ccc(OCC3CCCO3)cc2)c(=O)[nH]c1=O (stereo not drawn) ?
SR-BI DiI-HDL act: 13; CAL PDZ FP-2: 0; SR-BI HDL uptake: -13; dFosB act-1: 1

What do the screens show for `Cn1nc(-c2ccccc2F)c2cc(C(=O)Nc3ccc4c(c3)OCCO4)sc21`?
SR-BI DiI-HDL act: -60; CAL PDZ FP-1: -2; CAL PDZ FP-2: -2; SR-BI HDL uptake: 60; dFosB act-1: 3

How did Cc1cc(Br)cc(C)c1OCC(=O)NNC(=O)CCC(=O)NCc1ccccc1 do in these assays?
SR-BI DiI-HDL act: -30; CAL PDZ FP-2: 0; SR-BI HDL uptake: 30; dFosB act-1: 49*; dFosB act-2: 3

What do the screens show for `COc1ccc(/C=C2\SC(=O)N(CC(=O)Nc3ccc(O)cc3)C2=O)cc1OC`?
SR-BI DiI-HDL act: 30; CAL PDZ FP-1: -8; CAL PDZ FP-2: 0; SR-BI HDL uptake: -30; dFosB act-1: 25*; dFosB act-2: 0

Results for Cc1ccc(CNC(=O)COC(=O)c2cc(=O)[nH]c3ccccc23)cc1 ?
SR-BI DiI-HDL act: 24; CAL PDZ FP-1: -2; CAL PDZ FP-2: -1; SR-BI HDL uptake: -24; dFosB act-1: 55*; dFosB act-2: -1

How did COc1ccc(-c2noc(CSc3nc(N)c(-c4ccccc4)c(=O)[nH]3)n2)cc1 do in these assays?
SR-BI DiI-HDL act: 25; CAL PDZ FP-1: 1; CAL PDZ FP-2: -4; SR-BI HDL uptake: -25; dFosB act-1: 62*; dFosB act-2: -1

How did CCN(c1ccccc1)S(=O)(=O)c1csc(C(N)=O)c1 do in these assays?
SR-BI DiI-HDL act: 5; CAL PDZ FP-1: -3; CAL PDZ FP-2: 0; SR-BI HDL uptake: -5; dFosB act-1: -5

How did COc1ccc(NS(=O)(=O)c2ccc(OC)c(NC(=O)CNC(=O)c3ccc(OC)cc3)c2)cc1 do in these assays?
SR-BI DiI-HDL act: -25; CAL PDZ FP-1: -1; CAL PDZ FP-2: 0; SR-BI HDL uptake: 25; dFosB act-1: 39*; dFosB act-2: -4

How did COc1ccc(N(CC(=O)NC2CCCCCC2)S(=O)(=O)c2ccc(C)cc2)cc1OC do in these assays?
SR-BI DiI-HDL act: -15; CAL PDZ FP-1: -3; CAL PDZ FP-2: -1; SR-BI HDL uptake: 15; dFosB act-1: 27*; dFosB act-2: -1

Results for COc1cccc(Oc2ccc(C(F)(F)F)cc2NC(=O)CN2C(=O)NC3(CCCC3)C2=O)c1 ?
SR-BI DiI-HDL act: 0; CAL PDZ FP-1: -3; CAL PDZ FP-2: 0; SR-BI HDL uptake: 0; dFosB act-1: 45*; dFosB act-2: -2

What do the screens show for `C=CCNc1nc(Nc2ccc(-c3nc4ccccc4o3)cc2)nc(N2CCOCC2)n1`?
SR-BI DiI-HDL act: -21; CAL PDZ FP-1: -1; CAL PDZ FP-2: -3; SR-BI HDL uptake: 21; dFosB act-1: 28*; dFosB act-2: 2

How did CC(O)c1cccc(NC(=O)CC(c2ccccc2)c2ccccc2)c1 (stereo not drawn) do in these assays?
SR-BI DiI-HDL act: -44; CAL PDZ FP-1: 5; CAL PDZ FP-2: -3; SR-BI HDL uptake: 44; dFosB act-1: -17

How did O=C(NCc1ccco1)c1ccc2c(=O)n(-c3ccccc3)c(=O)n(Cc3cccc(F)c3)c2c1 do in these assays?
SR-BI DiI-HDL act: 6; CAL PDZ FP-2: 0; SR-BI HDL uptake: -6; dFosB act-1: 47*; dFosB act-2: -1

How did O=C(Cn1c2ccc(F)cc2c2nc3n(c(=O)c21)CCS3)Nc1ccccc1C(F)(F)F do in these assays?
SR-BI DiI-HDL act: 1; CAL PDZ FP-1: -3; CAL PDZ FP-2: -2; SR-BI HDL uptake: -1; dFosB act-1: 50*; dFosB act-2: -5

Results for COc1ccc(CC(=O)Nc2nnc(-c3cccc([N+](=O)[O-])c3)s2)cc1 ?
SR-BI DiI-HDL act: 2; CAL PDZ FP-2: -1; SR-BI HDL uptake: -2; dFosB act-1: 22*; dFosB act-2: 1
